Values after ≈ are worked out from the molar mass of the structure shown.
Legend:
[1] = test system: A549; experiment: Cytotoxicity against human A549 cells; type: cell-based
[2] = Intrinsic clearance in mouse microsomes; type: ADME, Microsome
[3] = Fraction unbound in mouse plasma after 5 hrs by rapid equilibrium dialysis method; type: ADME, cell-free
[4] = Aqueous solubility of the compound in 0.1 M sodium phosphate buffer at pH 7.4 after 24 hrs; type: physicochemical
[5] = test system: Mycobacterium tuberculosis; experiment: Antimycobacterial activity against Mycobacterium tuberculosis H37Rv ATCC 27294 after 7 days by broth microdilution method; type: functional; conditions: H37Rv ATCC 27294, 168 h
[6] = test system: Mycobacterium tuberculosis; experiment: Cidality activity against Mycobacterium tuberculosis H37Rv ATCC 27294 assessed as log reduction in bacterial numbers at 32 ug/mL up to 28 days; type: functional
In short: (§1)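 Replicating Mtb grown aerobically in Middlebrook 7H9 broth and exposed to a range of compound concentrations up to 32 µg/mL. Bacterial numbers were followed over time as kill kinetics, and the result is expressed as log reduction in bacterial numbers.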

[7] = test system: Mycobacterium tuberculosis; experiment: Cidality activity against Mycobacterium tuberculosis H37Rv ATCC 27294 assessed as log reduction in bacterial numbers up to 28 days; type: functional, organism-based; in short: as §1
[8] = Fraction unbound in human plasma after 5 hrs by rapid equilibrium dialysis method; type: ADME, cell-free
[9] = Intrinsic clearance in human microsomes; type: ADME, Microsome
In short: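 Intrinsic clearance was measured in human microsomal preparations and is reported in µl/min/mg.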

[10] = Lipophilicity, log D of the compound in 0.01 M sodium phosphate at pH 7.4 after 5 hrs by shake-flask technique; type: physicochemical
[11] = test system: Streptococcus pneumoniae; experiment: Antibacterial activity against Streptococcus pneumoniae by broth microdilution method; type: functional
[12] = test system: Haemophilus influenzae; experiment: Antibacterial activity against Haemophilus influenzae by broth microdilution method; type: functional
[13] = test system: Escherichia coli; experiment: Antibacterial activity against Escherichia coli by broth microdilution method; type: functional
[14] = test system: Staphylococcus aureus; experiment: Antibacterial activity against Staphylococcus aureus by broth microdilution method; type: functional

Compound | solubility at 24 h [4] [µM] | MIC [5] | other results
COc1cncc(-c2cccc(-c3cn4ccnc(C(N)=O)c4n3)c2)c1 | 10 (≈ 3.45 µg/mL) | 12.5 µM | IC50 [1]: > 100 µM; microsomal CLint [2]: 58 µL/min/mg; fraction unbound at 5 h [3]: 0.04
COc1cccc(-c2cccc(-c3cn4cccc(C(N)=O)c4n3)c2)c1 | < 1 | 2 µg/mL | log10cfu [6]: 2; Activity [7]: Dose-dependent effect
COc1cncc(-c2cc(-c3cn4cccc(C(N)=O)c4n3)ccc2F)c1 | < 1 | > 32 µg/mL | 
COc1ccn2cc(-c3cccc(-c4cncc(O[C@H]5CCOC5)c4)c3)nc2c1C(N)=O | 600 (≈ 258 µg/mL) | 12.5 µM | IC50 [1]: > 100 µM
COc1cncc(-c2cccc(-c3cn4cccc(C(N)=O)c4n3)c2)c1 | < 1 | 0.5 µg/mL | microsomal CLint [2]: 113 µL/min/mg; fraction unbound at 5 h [3]: 0.019
COc1cncc(-c2cncc(-c3cn4cccc(C(N)=O)c4n3)c2)c1 | 3.5 (≈ 1.21 µg/mL) | > 32 µg/mL | 
COc1cncc(-c2cccc(-c3nc4c(C(N)=O)cccc4o3)c2)c1 | 2 (≈ 0.691 µg/mL) | 2 µg/mL | 
COc1cncc(-c2cccc(-c3cn4ccc(OC)c(C(N)=O)c4n3)c2)c1 | 40 (≈ 15 µg/mL) | 2 µg/mL | fraction unbound at 5 h [8]: 0.02; microsomal CLint [9]: 56 µL/min/mg; microsomal CLint [2]: 48 µL/min/mg; fraction unbound at 5 h [3]: 0.049; logD at 5 h [10]: 2.3
NC(=O)c1cccn2cc(-c3cccc(-c4cccc(F)c4)c3)nc12 | < 1 | 16 µg/mL | 
CCN(CC)CCNC(=O)c1cccn2cc(-c3cccc(-c4cncc(OC)c4)c3)nc12 | > 2460 | 4 µg/mL | 
NC(=O)c1cccn2cc(-c3cccc(-c4cncc(OC[C@H]5CCCO5)c4)c3)nc12 | 5.3 (≈ 2.2 µg/mL) | 0.25 µg/mL | MIC [11]: > 200 µM; MIC [12]: > 200 µM; MIC [13]: > 200 µM; MIC [14]: > 200 µM
NC(=O)c1nccn2cc(-c3cccc(-c4cncc(OC[C@H]5CCCO5)c4)c3)nc12 | 40 (≈ 16.6 µg/mL) | 6.25 µM | IC50 [1]: > 100 µM
COc1cncc(-c2cc(-c3cn4cccc(C(N)=O)c4n3)ccn2)c1 | 22 (≈ 7.6 µg/mL) | 16 µg/mL | 
CN(C)CCOc1cncc(-c2cccc(-c3cn4cccc(C(N)=O)c4n3)c2)c1 | 320 (≈ 128 µg/mL) | 16 µg/mL | fraction unbound at 5 h [8]: 0.073; microsomal CLint [9]: 47 µL/min/mg
COc1ccn2cc(-c3cccc(-c4cncc(OC[C@H]5CCCO5)c4)c3)nc2c1C(N)=O | 120 (≈ 53.3 µg/mL) | 1 µg/mL | 
CNC(=O)c1cccn2cc(-c3cccc(-c4cncc(OC)c4)c3)nc12 | 5.5 (≈ 1.97 µg/mL) | 2 µg/mL | 
COc1cncc(-c2cccc(-c3cn4cccc(C(=O)N(C)C)c4n3)c2)c1 | 10 (≈ 3.72 µg/mL) | > 32 µg/mL | 
COc1cncc(-c2cccc(-c3nc4c(C(N)=O)cccc4[nH]3)c2)c1 | 3 (≈ 1.03 µg/mL) | 4 µg/mL | 
NC(=O)c1cccn2cc(-c3cccc(-c4cncc(OCC(F)F)c4)c3)nc12 | < 1 | 3.12 µM | MIC [11]: > 200 µM; MIC [12]: > 200 µM; MIC [13]: > 200 µM; MIC [14]: > 200 µM; IC50 [1]: > 100 µM
COc1cncc(-c2cccc(-c3nc4c(C(N)=O)cccn4n3)c2)c1 | 18 (≈ 6.22 µg/mL) | 2 µg/mL | 
NC(=O)c1cccn2cc(-c3cccc(-c4cncc(OCCF)c4)c3)nc12 | 16 (≈ 6.02 µg/mL) | 0.78 µM | MIC [11]: > 200 µM; MIC [12]: > 200 µM; MIC [13]: > 200 µM; MIC [14]: > 200 µM; fraction unbound at 5 h [8]: 0.01; IC50 [1]: > 100 µM; microsomal CLint [9]: 75 µL/min/mg; logD at 5 h [10]: 3.7

Reference: ChEMBL document CHEMBL2413009, “Synthesis and structure activity relationship of imidazo[1,2-a]pyridine-8-carboxamides as a novel antimycobacterial lead series” (Bioorg Med Chem Lett, 2013)
